# Measured values: paper PMC4684727 (Antiviral research, 2015)
# Assays:
# [1] = tested on: HCV-Cre in Huh7.5.1LoxPGluc cells; experiment: HCV-Cre/LoxPGluc cell-based HCV infection qHTS assay; design: species or system Hepatitis C virus; conditions: primary screen, luciferase 48 h
# Method in brief: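 Huh7.5.1LoxPGluc cells carry a Cre-activated Gaussia luciferase and are kept in DMEM with 10% FBS at 37 °C and 5% CO2. Cells (750/well) were plated overnight, then given test compound and HCV-Cre at ~0.05 m.o.i. Five plates were run: DMSO plus 0.34, 1.7, 8.5 and 42 μM. Luciferase was read at 48 h. Responses were normalized to 10 μM cyclosporin A (100%) and DMSO (0%), and EC50 was fitted by nonlinear regression.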
# HCVsc = experiment: HCV single-cycle infection assay; format: cell-based, Hepatitis C virus; conditions: significant = more than 50% decrease
# Method in brief: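 Single-round defective HCV particles were made by replicon trans-packaging. These particles infect and replicate but cannot assemble new virions. Luciferase signal was read 48 h after compound treatment, with cyclosporin A as positive control.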
# HCV life cycle = format: cell-based, Hepatitis C virus; conditions: designated from HCVsc, HCVpp and HCV replicon inhibition (>50% = significant)
# HCVpp-1a = format: cell-based, Hepatitis C virus
# [2] = tested on: human tyrosyl-DNA phosphodiesterase 1; conditions: cited from earlier work; for inhibitory activity of human tyrosyl-DNA phosphodiesterase 1: ref AID 686978
# [3] = tested on: HCV-WT (wild-type HCVcc) in Huh7.5.1 cells; experiment: 2-part HCV-WT infection assay with HCV core immunofluorescence staining; format: cell-based, Hepatitis C virus; conditions: for higher potency at part-2 compared to part-1: HCV-WT 2-part infection assay
# Method in brief: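 Huh7.5.1 cells (3,000/well) were infected with wild-type J6/JFH1 HCVcc at 0.05 moi, with test compound added at infection in 1:3 serial dilutions from 30 μM (part 1). After 48 h, the media were moved onto fresh Huh7.5.1 cells (part 2) and infected for 48 h. Cells were stained with anti-core 6G7 mAb, an Alexa Fluor 488 secondary and Hoechst, then imaged. Core-positive cell percentages were normalized to DMSO and plotted as concentration-response curves.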
# [4] = tested on: assembly of the perinucleolar compartement; conditions: ref AID 2427; cited from earlier work
# DNA polymerase ETA = conditions: ref AID 588591; cited from earlier work
# [5] = Rat liver microsomal stability; format: in vitro ADME; conditions: for Microsomal t1/2: rat liver microsomes, 37°C, NADPH
# Aqueous solubility = format: physicochemical
# D1 dopamine receptor = conditions: ref AID: 504660; cited from earlier work
# [6] = tested on: human M1 muscarinic receptor; conditions: ref AID: 624040; cited from earlier work
# Permeability = format: physicochemical
# miRNAs = conditions: D4 and its derivatives; ref AID: 2289; cited from earlier work
# [7] = tested on: posterior segregation family member (pos-1) binding to mex-3-RNA; conditions: ref PubChem AID: 1964; cited from earlier work
# [8] = tested on: 5′UTR stem-loop driven prion protein mRNA translation in H4 neuroglioblastoma cells; conditions: D4 and its derivatives, ref AID: 1814; cited from earlier work
# [9] = tested on: respiratory syncytial virus (RSV); conditions: ref AID: 2410; cited from earlier work
# [10] = tested on: ELG1-dependent DNA repair; conditions: PubChem / in-house qHTS cross-activity, AID not given; cited from earlier work
# HIV = conditions: ref AID:651610; cited from earlier work
compound,measurement,setting,value
CCCCCn1c(=O)[nH]c2cc(C(=O)NCCN3CCCCC3C)ccc2c1=O (centres unmarked) [MLS000948325-01],EC50,[1],22.4 µM
Cc1oc(-c2ccc(Cl)cc2)nc1CN1CCC(C(=O)NCCCN2CCCC2=O)CC1 [MLS000878431-01],EC50,[1],22.4 µM
N=c1c(C(=O)NCc2ccc3c(c2)OCO3)cc2c(=O)n3ccccc3nc2n1Cc1cccnc1 [MLS000040412-01],inhibition in HCVsc assay,HCVsc,significant inhibition
same,Life cycle stage,HCV life cycle,entry inhibitors
same,inhibition in HCVpp assay,HCVpp-1a,less than 50%
COc1ccc(CCNC(=O)c2cc3c(=O)n4ccccc4nc3n(C3CCCCC3)c2=N)cc1 [MLS001139315-01],Life cycle stage,HCV life cycle,entry inhibitors
N#C/C(=C\Nc1ccc2cn[nH]c2c1)c1nc(-c2ccccc2)cs1 [D2],inhibitory activity of human tyrosyl-DNA phosphodiesterase 1,[2],showed inhibitory activity
Cc1cc(SCC(=O)c2ccccc2)n2ncc(-c3ccccc3)c2n1 [MLS000763045-01],higher potency at part-2 compared to part-1,[3],10–50 fold
Cn1c(=O)c2c(nc(SCC(=O)NCc3ccc4c(c3)OCO4)n2Cc2ccc(Cl)cc2)n(C)c1=O [D3],inhibition of assembly of the perinucleolar compartement,[4],inhibited the assembly
same,inhibition of DNA polymerase ETA,DNA polymerase ETA,inhibitor
CCCCCn1c(=O)[nH]c2cc(C(=O)NCCCN3CCCCC3CC)ccc2c1=O (centres unmarked) [MLS000948303-01],EC50,[1],7.08 µM
COc1ccc(CN2CCC(N(CCc3ccccc3)Cc3ccccc3)CC2)c(OC)c1.O=C(O)C(=O)O [MLS000662842-01],Microsomal t1/2,[5],2.3 m
same,half-life (t1/2) in rat microsomes,[5],2.3 min
same,Solubility,Aqueous solubility,49.3 µg/mL
same,Life cycle stage,HCV life cycle,Assembly/secretion
Cc1ccccc1-c1nc(CN2CCC(C(=O)NCCC3=CCCCC3)CC2)c(C)o1 [MLS000095191-01],EC50,[1],6.31 µM
CC1CCN(CCCNC(=O)c2ccc3c(=O)n(CCc4ccccc4)c(=O)[nH]c3c2)CC1 [MLS000519916-01],EC50,[1],8.91 µM
CCN1CCN(c2ccc(NC(=O)c3cccc(OCc4ccccc4)c3)cc2)CC1 [B5],activity against D1 dopamine receptor,D1 dopamine receptor,showed activities
same,activity against human M1 muscarinic receptor,[6],showed activities
Cc1ccccc1-c1nc(CN2CCC(C(=O)NCCCN3CC(C)CC(C)C3)CC2)c(C)o1 (centres unmarked) [MLS000877128-01],EC50,[1],1.26 µM
same,Solubility,Aqueous solubility,53.9 µg/mL
same,Life cycle stage,HCV life cycle,Entry
same,Permeability,Permeability,489.1 ×10⁻⁶ cm/s
Cc1ccccc1-c1nc(CN2CCC(C(=O)NCC3CCCO3)CC2)c(C)o1 (centres unmarked) [MLS000095190-01],EC50,[1],> 100 µM
CCC1CCCCN1CCCNC(=O)C1CCN(Cc2nc(-c3ccc(Cl)cc3)oc2C)CC1 (centres unmarked) [MLS000913279-01],EC50,[1],1.41 µM
CCOC(=O)c1cc2c(=O)n3ccccc3nc2n(CCCOC)c1=NC(=O)C(C)(C)C [MLS000879011-01],Life cycle stage,HCV life cycle,entry inhibitors
CCC1CCCCN1CCCNC(=O)c1ccc2c(=O)n(CCOC)c(=O)[nH]c2c1 (centres unmarked) [MLS000948314-01],EC50,[1],> 100 µM
O=C(NCCCN1CCCCC1)c1ccc2c(=O)n(CCc3ccccc3)c(=O)[nH]c2c1 [MLS000086784-01],EC50,[1],6.31 µM
Cc1ccccc1-c1nc(CN2CCC(C(=O)NCCCN3CCCC3)CC2)c(C)o1 [MLS000095192-01],EC50,[1],14.1 µM
CC1CCCCN1CCCNC(=O)c1ccc2c(=O)n(CCc3ccccc3)c(=O)[nH]c2c1 (centres unmarked) [MLS000519917-01],EC50,[1],3.98 µM
COC(=O)C1=C(c2ccc(-c3ccccc3)c(F)c2)C[C@@H]2CC[C@H]1N2C(=O)NCc1cccc2ccccc12 [D1],inhibitory activity of human tyrosyl-DNA phosphodiesterase 1,[2],showed inhibitory activity
CCNC(=S)/N=C(\N)Nc1nc(C)c2cc(C)ccc2n1 [D4],modulation of miRNAs,miRNAs,potent modulators
same,targeting pos-1 binding to mex-3-RNA,[7],targets
same,activation of 5′UTR stem-loop driven prion protein mRNA translation,[8],activators
CC(NC(=O)c1cc2c(=O)n3ccccc3nc2n(CC2CCCO2)c1=N)c1ccccc1 (centres unmarked) [MLS001217747-01],inhibition in HCVsc assay,HCVsc,significant inhibition
same,Life cycle stage,HCV life cycle,entry inhibitors
CCCCCn1c(=O)[nH]c2cc(C(=O)NCCCN3CCC(C)CC3)ccc2c1=O [MLS000876570-01],EC50,[1],4.47 µM
same,Microsomal t1/2,[5],> 30.0 m
same,half-life (t1/2) in rat microsomes,[5],greater than 30 min
same,Solubility,Aqueous solubility,> 59.0 µg/mL
same,Life cycle stage,HCV life cycle,Entry
same,Permeability,Permeability,< 30.9 ×10⁻⁶ cm/s
Cc1ccc(C)c2nc(SCC(=O)N3CCCc4ccccc43)c(C#N)cc12 [D7],higher potency at part-2 compared to part-1,[3],10–50 fold
CCN1CCN(CCCOc2ccc(-c3ccccc3)cc2)CC1 [MLS000049859-01],Microsomal t1/2,[5],7.9 m
same,half-life (t1/2) in rat microsomes,[5],7.9 min
same,Solubility,Aqueous solubility,> 48.0 µg/mL
same,Life cycle stage,HCV life cycle,Entry
same,Permeability,Permeability,>2183.0 ×10⁻⁶ cm/s
Cc1oc(-c2ccc(Cl)cc2)nc1CN1CCCC(C(=O)NCCCN2CCCC2=O)C1 (centres unmarked) [MLS000117605-01],EC50,[1],11.2 µM
O=C(Nc1ccc(S(=O)(=O)Nc2ccccc2)cc1)c1ccc(CN2CCOCC2)cc1 [MLS000714550],"inhibition of HCV core-positive cells, part-1 versus part-2","[3]; compounds 1:3 dilutions from 30 μM, 48 h per part",decreased similarly in both parts
CCCCCn1c(=O)[nH]c2cc(C(=O)NC3CCN(Cc4ccccc4)CC3)ccc2c1=O [MLS000519908-01],EC50,[1],> 100 µM
Cc1c(NC(=O)c2cc3c(s2)-c2ccccc2OC3)cccc1[N+](=O)[O-] [D5],inhibition of RSV,[9],inhibitor
same,inhibitory activity against ELG1-dependent DNA repair,[10],showed inhibitory activities
same,inhibitory activity against human TDP1,"[2]; PubChem / in-house qHTS cross-activity, AID not given",showed inhibitory activities
same,inhibition of HIV,HIV,inhibitor
Cc1ccccc1-c1nc(CN2CCC(C(=O)NCCN3CCOCC3)CC2)c(C)o1 [MLS000913230-01],EC50,[1],> 100 µM
CCCCCn1c(=O)[nH]c2cc(C(=O)NCCCN3CCCCC3)ccc2c1=O [MLS000086763-01],EC50,[1],10 µM
COc1ccc(CCNC(=O)c2cc3c(=O)n4ccccc4nc3n(CCCN3CCOCC3)c2=N)cc1 [MLS001139388-01],Life cycle stage,HCV life cycle,entry inhibitors
Cc1ccccc1-c1nc(CN2CCC(C(=O)NCc3cccnc3)CC2)c(C)o1 [MLS000095186-01],EC50,[1],5.01 µM
